Published values collected from several papers.
Each line is one published result; the experiments were not run side by side.
ABL1 Q252H non-phosphorylated: Tyrosine-protein kinase ABL1, non-phosphorylated (ABL1, Homo sapiens, UniProt P00519, Q252H)
ABL1 F317I non-phosphorylated: Tyrosine-protein kinase ABL1, non-phosphorylated (ABL1, Homo sapiens, UniProt P00519, F317I)
ABL1 Q252H phosphorylated: Tyrosine-protein kinase ABL1, phosphorylated (ABL1, Homo sapiens, UniProt P00519, Q252H)
ABL1 E255K phosphorylated: Tyrosine-protein kinase ABL1, phosphorylated (ABL1, Homo sapiens, UniProt P00519, E255K)
ABL1 F317L: Tyrosine-protein kinase ABL1 (ABL1, Homo sapiens, UniProt P00519, F317L)
ABL1 T315I non-phosphorylated: Tyrosine-protein kinase ABL1, non-phosphorylated (ABL1, Homo sapiens, UniProt P00519, T315I)
ABL1 Y253F: Tyrosine-protein kinase ABL1 (ABL1, Homo sapiens, UniProt P00519, Y253F)
ABL1 F317L non-phosphorylated: Tyrosine-protein kinase ABL1, non-phosphorylated (ABL1, Homo sapiens, UniProt P00519, F317L)

| Compound | target | test | conditions | remaining binding [%] |
| --- | --- | --- | --- | --- |
| O=C(NCCCN1CCOCC1)c1ccc(Nc2ncc(Cl)c(-c3ccc(Cl)s3)n2)cc1 | Tyrosine-protein kinase ABL1, non-phosphorylated (ABL1, Homo sapiens, UniProt P00519, H396P) | binding, competition with immobilised ligand | 1 µM | 4.2 |
| COc1cnc(Nc2cccc(S(N)(=O)=O)c2)nc1N1CCN(c2ccccc2)CC1 | ABL1 Q252H non-phosphorylated | binding, competition with immobilised ligand | 1 µM | 78 |
| C[C@@]1(Cc2ccc(C#N)cc2)C(=O)N(c2cc(Cl)cc(Cl)c2)c2ncc(C(=O)NC3(c4nc(C5CCC5)no4)CC3)n21 | ABL1 F317I non-phosphorylated | binding, competition with immobilised ligand | 1 µM | 94 |
| N[C@H]1CCN(c2nccc(-c3cnn4ncccc34)n2)C1 | Tyrosine-protein kinase ABL1 (ABL1, Homo sapiens, UniProt P00519, T315I) | binding | 1 µM | 88 |
| COc1cnc(Nc2cccc(S(N)(=O)=O)c2)nc1N1CCN(c2ccccc2)C(=O)C1 | ABL1 Q252H phosphorylated | binding, competition with immobilised ligand | 1 µM | 87 |
| Cc1cnc(Nc2ccc(C(=O)N3CCC(N4CCCC4)CC3)cc2)nc1-c1cc2ccccc2s1 | ABL1 E255K phosphorylated | binding, competition with immobilised ligand | 1 µM | 1.4 |
| COc1ccnn2ncc(-c3ccnc(N(C)C)n3)c12 | ABL1 F317L | binding | 1 µM | 85 |
| C=CC(=O)N1CCC(C(=O)NCC(=O)N2CCN(c3nc(-c4cnc(N)nc4C(F)F)nc(N4CCOCC4)n3)CC2)CC1 | ABL1 Q252H phosphorylated | binding, competition with immobilised ligand | 1 µM | 100 |
| COc1ncc2cc3ccccc3nc2c1C#N | Tyrosine-protein kinase ABL1, phosphorylated (ABL1, Homo sapiens, UniProt P00519, M351T) | cell-free assay, competition with immobilised ligand | 5 µM | 100 |
| CNC(=O)[C@@H]1CC[C@@H](n2c(-c3ccc4cnccc4c3)nc3ccc(C(=O)NCc4cccc(C(N)=O)c4)cc32)C1 | ABL1 Q252H phosphorylated | binding, competition with immobilised ligand | 1 µM | 100 |
| O=C(c1ccc(Nc2ncc(Cl)c(-c3cc4ccccc4s3)n2)cc1)N1CCC(N2CCCC2)CC1 | ABL1 T315I non-phosphorylated | binding, competition with immobilised ligand | 1 µM | 0.9 |
| CN1CCN(c2ccc(Nc3nccc(-c4cccc([N+](=O)[O-])c4)n3)cc2C(F)(F)F)CC1 | ABL1 Y253F | binding | 10 µM | 4 |
| CC1CCCN1c1nccc(-c2cnn3ncccc23)n1 (stereo not shown) | Tyrosine-protein kinase ABL1 (ABL1, Homo sapiens, UniProt P00519, H396P) | binding | 1 µM | 80 |
| CS(=O)(=O)N1CCCC(NC(=O)[C@H](CCC2CCCCC2)NC(=O)c2ccc(CNC(=O)c3cnc4ccccn34)cc2)C1 (stereo partly shown) | Tyrosine-protein kinase ABL1, phosphorylated (ABL1, Homo sapiens, UniProt P00519, Y253F) | cell-free assay, competition with immobilised ligand | 0.1 µM | 76 |
| O=C(NCC1CCOCC1)c1n[nH]cc1NC(=O)c1c(F)cccc1F | ABL1 T315I non-phosphorylated | binding, competition with immobilised ligand | 1 µM | 90 |
| O=C(O)[C@@H]1[C@@H](Cn2nnc3ccccc3c2=O)CC[C@H]1C(=O)c1ccc(OCCC2CCOCC2)cc1 | ABL1 F317I non-phosphorylated | binding, competition with immobilised ligand | 1 µM | 82 |
| F[C@@H]1CCN(c2nccc(-c3cnn4ncccc34)n2)C1 | ABL1 Y253F | binding | 1 µM | 90 |

| Compound | target | test | conditions | remaining binding [%] |
| --- | --- | --- | --- | --- |
| O=C(NCCCN1CCOCC1)c1ccc(Nc2nccc(-c3cc4ccccc4s3)n2)cc1 | Tyrosine-protein kinase ABL1, non-phosphorylated (ABL1, Homo sapiens, UniProt P00519) | binding, competition with immobilised ligand | 1 µM | 37 |
| c1cncc(-c2cccc(Nc3nccc(NC4CCCCC4)n3)c2)c1 | ABL1 Q252H non-phosphorylated | binding, competition with immobilised ligand | 10 µM | 20 |
| C[C@@H]1CCN(c2nccc(-c3cnn4ncccc34)n2)C1 | Tyrosine-protein kinase ABL1 (ABL1, Homo sapiens, UniProt P00519, M351T) | binding | 1 µM | 100 |
| CCCCN(CCCC)C(=O)CN1C[C@@H](c2cc(OC)c3c(c2)OCO3)[C@H](C(=O)O)[C@H]1CC(C)(C)CCC | Tyrosine-protein kinase ABL1, phosphorylated (ABL1, Homo sapiens, UniProt P00519, F317L) | cell-free assay, competition with immobilised ligand | 1 µM | 93.5 |
| CN(C)c1nccc(-c2cnn3ncccc23)n1 | Tyrosine-protein kinase ABL1 (ABL1, Homo sapiens, UniProt P00519, E255K) | binding | 1 µM | 60 |
| Nc1ncc2c(n1)-c1c([nH]c3ccc(C#CC4CC4)cc13)CCCC2 | ABL1 F317L non-phosphorylated | binding, competition with immobilised ligand | 1 µM | 63 |
| O=C(c1ccc(Nc2nccc(-c3cc4ccccc4s3)n2)cc1)N1CCC(N2CCCC2)CC1 | Tyrosine-protein kinase ABL1, phosphorylated (ABL1, Homo sapiens, UniProt P00519, H396P) | binding, competition with immobilised ligand | 1 µM | 13 |
| Nc1c(C(=O)NCc2ccc(C(=O)NCCCC3CCCCC3)cc2)cnn1-c1ccccc1 | ABL1 Q252H phosphorylated | cell-free assay, competition with immobilised ligand | 0.1 µM | 98 |
| O=C(Nc1c[nH]nc1C(=O)NC1CCNCC1)c1cc(F)cc(F)c1 | ABL1 F317L non-phosphorylated | binding, competition with immobilised ligand | 1 µM | 100 |
| CCN1CCN(Cc2ccc(C(=O)Nc3ccc(C)c(Oc4ccc5c(c4)CC(=O)N5)c3)cc2C(F)(F)F)CC1 | ABL1 E255K phosphorylated | binding, competition with immobilised ligand | 1 µM | 74 |
| CN(c1ccnc(CNc2nc(Nc3ccc4c(c3)CC(=O)N4)ncc2C(F)(F)F)n1)S(C)(=O)=O | Tyrosine-protein kinase ABL1, phosphorylated (ABL1, Homo sapiens, UniProt P00519, F317I) | binding | 1 µM | 79 |
| O=C(c1ccc(Nc2ncc(Cl)c(-c3ccc(Cl)s3)n2)cc1)N1CCC(N2CCCC2)CC1 | ABL1 Q252H non-phosphorylated | binding, competition with immobilised ligand | 1 µM | 1 |
| Cc1cnn2ncc(-c3ccnc(N(C)C)n3)c2c1 | Tyrosine-protein kinase ABL1, phosphorylated (ABL1, Homo sapiens, UniProt P00519) | binding | 1 µM | 81 |
| CC(=O)N1CCC(c2ccc(C(=O)NC(=N)N)cc2C(F)(F)F)CC1 | ABL1 Q252H phosphorylated | cell-free assay, competition with immobilised ligand | 1 µM | 100 |
| c1cnn2ncc(-c3ccnc(N4CCC45COC5)n3)c2c1 | ABL1 F317L | binding | 1 µM | 53 |
| COCCOc1nc(-c2ccc(Cl)nc2)nc2c1CN(C(=O)c1ncn3ccccc13)CC2 | ABL1 E255K phosphorylated | binding, competition with immobilised ligand | 0.1 µM | 100 |
| C[C@@H](c1ccc(-n2cnc3c(N)ncnc32)cc1)N1CCc2nn(C)c(Cc3ccccc3)c2C1=O | ABL1 Q252H phosphorylated | binding, competition with immobilised ligand | 0.1 µM | 72 |
